Data on four molecules can be found in publication PMC6219460 (SLAS discovery : advancing life sciences R & D, 2017).

Test [1] addresses T1, human CB2 receptor (Homo sapiens, UniProt P34972). The class given is binding. To be noted: for selectivity for CB2 versus CB1 (in words): from radioligand binding at CB2 and CB1.
The target in a further test is human CB1 receptor (Homo sapiens, UniProt P21554). The class given is binding. To be noted: for inhibition of [3H]CP 55,940 binding to CB1 receptors (in words): concentrations up to 10 μM.
For test [2], the target named is T1, human CB2 receptor. The test can be described thus: [35S]GTPγS binding assay, HEK293 membranes expressing CB2. The format is biochemical. The note with it: 10 μM GDP. The procedure, abridged:
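HEK293 membranes expressing recombinant human CB2 (8 µg/well) were incubated with 0.1 nM [35S]GTPγS, 10 µM GDP, 0.1% (w/v) BSA and test compound (typically 1 nM–10 µM) in 50 mM Tris-HCl pH 7.4, 3 mM MgCl2, 0.2 mM EGTA, 100 mM NaCl. Nonspecific binding was set with 10 µM unlabeled GTPγS. Reactions were stopped by filtration. Duplicates, three experiments.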
A general note: Binding of GTPγS marks nucleotide exchange on a G protein.

Where [3] appears, read: Ki (μM) CB2, [3H]CP 55,940 tracer at 1.5 nM.
The mark [4] stands for this setting: read-out: log (Ki, Molar) CB1 (converted), [3H]CP 55,940 tracer at 1.5 nM.
Setting [5] is: EC50 GTPγS binding, 0.1 nM [35S]GTPγS.
Setting [6] is: log (EC50, Molar) GTPγS binding CB2, 0.1 nM [35S]GTPγS.

Read-outs that look alike come from different tables or passages of the source.

T1 sequence (P34972 whole entry): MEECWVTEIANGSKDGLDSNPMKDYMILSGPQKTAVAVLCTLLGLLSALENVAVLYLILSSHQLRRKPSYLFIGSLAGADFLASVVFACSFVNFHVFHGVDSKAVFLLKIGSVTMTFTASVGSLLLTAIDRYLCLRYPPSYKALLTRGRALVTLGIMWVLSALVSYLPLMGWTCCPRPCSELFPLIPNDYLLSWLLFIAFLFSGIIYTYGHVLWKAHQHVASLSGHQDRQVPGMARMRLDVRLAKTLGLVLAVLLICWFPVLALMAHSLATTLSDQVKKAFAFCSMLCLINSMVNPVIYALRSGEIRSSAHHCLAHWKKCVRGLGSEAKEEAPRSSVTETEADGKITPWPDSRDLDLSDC
Sequence of human CB1 receptor (P21554 whole entry): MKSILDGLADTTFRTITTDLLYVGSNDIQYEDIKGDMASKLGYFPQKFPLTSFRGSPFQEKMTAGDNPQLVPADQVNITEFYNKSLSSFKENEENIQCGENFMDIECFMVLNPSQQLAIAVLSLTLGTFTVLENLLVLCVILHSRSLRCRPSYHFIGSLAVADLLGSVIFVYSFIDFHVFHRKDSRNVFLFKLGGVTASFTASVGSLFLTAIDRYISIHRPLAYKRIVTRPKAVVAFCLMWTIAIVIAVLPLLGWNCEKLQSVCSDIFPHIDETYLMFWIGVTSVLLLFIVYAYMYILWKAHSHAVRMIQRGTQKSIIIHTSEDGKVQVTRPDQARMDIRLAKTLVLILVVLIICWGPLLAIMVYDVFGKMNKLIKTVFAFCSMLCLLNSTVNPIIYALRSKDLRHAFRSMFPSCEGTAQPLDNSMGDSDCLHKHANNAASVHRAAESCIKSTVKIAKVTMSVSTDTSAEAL

By Ki is commonly meant the equilibrium dissociation constant of an inhibitor or competing ligand from its target. As a reminder, the EC50 is the concentration that produces a half-maximal response. Higher therefore signals weaker potency. Consider `CC(C)c1cc(C2CCCN2C(=O)c2cc(-c3ccc4c(c3)OCO4)on2)no1` (stereo not drawn) [Compound 1, (5-(benzo[d][1,3]dioxol-5-yl)isoxazol-3-yl)(2-(5-isopropylisoxazol-3-yl)pyrrolidin-1-yl)methanone], for which the values for the Ki on human CB2 receptor [1] (setting [3]), on human CB1 receptor and at human CB1 receptor (setting [4]) were 2.3 µM, greater than 10 µM and greater than 10 µM, respectively. Further, the “selectivity for CB2 versus CB1 (in words)” value (from here on “selectivity”) on human CB2 receptor [1] is “selectively bind CB2 receptors”. In addition, the “inhibition of [3H]CP 55,940 binding to CB1 receptors (in words)” value on human CB1 receptor is reported as “no measurable inhibition”. Besides, the EC50 on human CB2 receptor [2] (setting [5]) turned out to be 500 nM.
Consider `c1ccc(Nc2nc3ccccc3nc2Nc2ccccc2)cc1` [Compound 2, N2,N3-diphenylquinoxaline-2,3-diamine], for which the figures for the Ki on human CB2 receptor [1] (setting [3]) and on human CB1 receptor were 1.1 µM and 1.8 µM, respectively. For the same molecule, the “selectivity” value on human CB2 receptor [1] is on record as “only weakly selective”. This molecule also showed an EC50 at human CB2 receptor [2] (setting [6]) of 501 nM.
The matching figures for `CCc1c(C)sc(NC(=O)C(Sc2ccccc2)c2ccccc2)c1C(=O)OC` (stereo not drawn) [Compound 3, methyl 4-ethyl-5-methyl-2-(2-phenyl-2 (phenylthio)acetamido)thiophene-3-carboxylate]: 0.8 µM, 1.6 µM, “only weakly selective” and 39.8 nM.
For the molecule `CC1CCN(C(NC(=O)c2ccc(C(C)(C)C)cc2)C(Cl)(Cl)Cl)CC1` (stereo not drawn) [Compound 4, 4-(tert-butyl)-N-(2,2,2-trichloro-1-(4-methylpiperidin-1 yl)ethyl)benzamide], the Ki at human CB2 receptor [1] (setting [3]) was 0.2 µM; at human CB2 receptor [1] (log (Ki, Molar) CB2, [3H]CP 55,940 tracer at 1.5 nM) it was 0.251 µM; on human CB1 receptor it was greater than 10 µM; at human CB1 receptor (setting [4]), greater than 10 µM. Further, the “selectivity” value at human CB2 receptor [1] is reported as “selectively bind CB2 receptors”. Also, the “inhibition of [3H]CP 55,940 binding to CB1 receptors (in words)” value at human CB1 receptor was “no detectable inhibition”. This molecule returned an EC50 on human CB2 receptor [2] (setting [5]) of 80 nM.
